Legend:
[1] = Cytotoxicity against BALB/c mouse splenocytes assessed as highest non-toxic concentration causing >90 % incorporation of [3H]-thymidine after 24 hrs by beta counting method; format: cell-based, Splenocyte; details: read-out: MNTD90
How it was run: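 BALB/c mouse splenocytes at 5 × 10^6 cells/well in RPMI-1640 with 10% inactivated FBS. Compounds were dissolved in DMSO (10 mg/mL stock) and serially diluted to 1.0, 5.0, 10, 25, 50 and 100 (final), in triplicate. Controls were saponin and medium with DMSO. 3H-thymidine was added, then 24 h at 37 °C, 5% CO2, and beta counting. Untreated = 100%; >90% incorporation counted as nontoxic.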

Trypanosoma cruzi [2] = experiment: Trypanocidal activity against epimastigote form of Trypanosoma cruzi Dm28c after 11 days by neubauer chamber method; format: functional; details: 264 h
Trypanosoma cruzi [3] = experiment: Trypanocidal activity against trypamostigote form of Trypanosoma cruzi Y infected in African green monkey Vero cells after 24 hrs by neubauer chamber method; format: functional, organism-based
How it was run: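 Y strain trypomastigotes harvested from Vero cell supernatants, 4 × 10^5 cells/well, compounds in triplicate, benznidazole as positive control. Incubated 24 h at 37 °C, 5% CO2. Motile parasites counted in a Neubauer chamber; untreated wells = 100%. IC50 by nonlinear regression over at least seven concentrations.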

[4] = Lipophilicity, log P of compound; format: physicochemical; details: octanol/water
[5] = Selectivity index, ratio of MNTD90 for cytotoxicity against BALB/c mouse splenocytes to IC50 for trypamostigote form of Trypanosoma cruzi Y infected in African green monkey Vero cells; format: toxicity, cell-based; details: read-out: Selectivity Index

Row | logP [4] | SMILES | MNTC at 24 h [1] | IC50 (Trypanosoma cruzi [2]) | IC50 (Trypanosoma cruzi [3]) | selectivity ratio [5]
1 | 5.66 | O=C1c2ccccc2C(=O)N1Nc1nc(-c2ccc(-c3ccccc3)cc2)cs1 | 252 µM | 4 µM | 27.5 µM | –
2 | – | O=C1c2ccccc2C(=O)N1Nc1nc(-c2ccc([N+](=O)[O-])cc2)cs1 | 2.7 µM | 13.3 µM | 84.9 µM | –
3 | – | O=C1c2ccccc2C(=O)N1Nc1nc(-c2ccc(Cl)cc2Cl)cs1 | 12.8 µM | 10.1 µM | 22.7 µM | –
4 | – | NC(=S)NN1C(=O)c2ccccc2C1=O | 4.5 µM | 56.8 µM | 52 µM | –
5 | – | O=C1c2ccccc2C(=O)N1Nc1nc(-c2ccc(Cl)cc2)cs1 | 2.8 µM | 30.6 µM | 86.2 µM | –
6 | – | O=C1c2ccccc2C(=O)N1C/C=N/N=c1\scc(-c2ccc3ccccc3c2)n1-c1ccccc1 | 205 µM | 11.9 µM | 0.5 µM | 410
7 | – | O=C1c2ccccc2C(=O)N1C/C=N/N=c1/[nH]c(CCl)cs1 | 73.7 µM | 85.7 µM | 2.2 µM | 33.5
8 | – | O=C1c2ccccc2C(=O)N1C/C=N/N=c1\scc(-c2ccc(Cl)cc2)n1-c1ccccc1 | 211 µM | 10.6 µM | 18.4 µM | –
9 | 4.98 | O=C1c2ccccc2C(=O)N1Nc1nc(-c2ccc3ccccc3c2)cs1 | 269 µM | 8 µM | 4.7 µM | –
10 | – | COc1ccc(-c2cs/c(=N\N=C\CN3C(=O)c4ccccc4C3=O)n2-c2ccccc2)cc1 | 213 µM | – | 10 µM | –
11 | – | O=C1c2ccccc2C(=O)N1C/C=N/N=c1\scc(-c2ccccc2)n1-c1ccccc1 | 228 µM | – | 8.8 µM | –
12 | – | O=C1c2ccccc2C(=O)N1C/C=N/NC(=S)Nc1ccccc1 | 50 µM | 36.9 µM | – | –
13 | – | O=C1c2ccccc2C(=O)N1Nc1nc(-c2ccc(F)cc2)cs1 | 2.9 µM | 26.5 µM | 52.1 µM | –
14 | – | Cc1ccc(-c2cs/c(=N\N=C\CN3C(=O)c4ccccc4C3=O)n2-c2ccccc2)cc1 | 221 µM | 57.8 µM | 33.3 µM | –
15 | – | O=C1c2ccccc2C(=O)N1C/C=N/N=c1\scc(-c2ccc(-c3ccccc3)cc2)n1-c1ccccc1 | 194 µM | 44.2 µM | 98 µM | –
